Experiments:
[1] = system: Aorta; assay: Vasorelaxant activity in Sprague-Dawley rat aorta assessed as inhibition of phenylephrine-induced contraction after 15 to 20 mins relative to phenylephrine; type: functional
Outline: (§1)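 Aortic rings from male Sprague-Dawley rats (4–6 months, ~250 g), equilibrated at least 1 h, then precontracted isometrically with PE (1 µM). Once contraction stabilized (~20 min), compounds were added cumulatively at 15–20 min intervals, up to 300 µM. Vehicle-treated control tissues were run in parallel. Relaxation is expressed as % of PE contraction (Emax), n = 4. EC50 was taken as 50% of maximum relaxation, from nonlinear regression of concentration-response curves.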

[2] = system: Aorta; assay: Vasorelaxant activity in Sprague-Dawley rat aorta assessed as inhibition of phenylephrine-induced contraction after 15 to 20 mins; type: functional, tissue-based; outline: as §1

SMILES	EC50 [2] [µM]	EC50 ([2]; read-out: pEC50 (converted)) [µM]	Emax [1] [%]
C=CCc1c(O)cc(O)c(C(=O)/C=C/c2ccc(O)cc2)c1O	24	24	108
C=CCc1c(O)ccc(C(=O)/C=C/c2ccc(O)cc2)c1O	89.1	89.1	73.4
C=CCc1cc(O)cc(C(=O)/C=C/c2ccc(O)cc2)c1O			59.8
O=C1/C(=C/c2cccc(Br)c2)Oc2cc(O)cc(O)c21			59.2
C=CCc1c(O)ccc(C(=O)/C=C/c2ccc3c(c2)OCO3)c1O			71.8
C=CCc1c(O)ccc2c1OC(c1ccc(O)c(OC)c1)CC2=O (racemic)			85
C=CCc1c(O)cc(O)c2c1OC(c1cccc(Cl)c1)CC2=O (racemic)			76.7
C=CCc1c(O)cc(O)c2c1OC(c1ccc(Cl)cc1)CC2=O (racemic)			77.6
C=CCc1c(O)cc(O)c2c1OC(c1ccc(OC)cc1)CC2=O (racemic)			81
C=CCc1c(O)ccc2c1OC(c1ccc3c(c1)OCO3)CC2=O (racemic)	9.4	9.33	96.6
C=CCc1c(O)cc(O)c2c1OC(c1cccc(Br)c1)CC2=O (racemic)			78.8
O=c1c(O)c(-c2ccc(O)c(O)c2)oc2cc(O)cc(O)c12 [QUERCETIN]		245	91.3

Now from value to compound, other results behind:

EC50 [2] [µM]	EC50 ([2]; read-out: pEC50 (converted)) [µM]	SMILES	Emax [1] [%]
36.8	36.3	O=c1cc(-c2cccc(Br)c2)oc2cc(O)cc(O)c12	84.3
	21.4	O=C(/C=C/c1cccc(Br)c1)c1c(O)cc(O)cc1O	99.8
81.7	81.3	O=c1cc(-c2ccc3c(c2)OCO3)oc2cc(O)ccc12	82.1
51.3	51.3	C=CCc1cc(O)cc2c(=O)cc(-c3ccc(O)cc3)oc12	67.3
22.5	22.4	O=C(/C=C/c1ccc2c(c1)OCO2)c1c(O)cc(O)cc1O	104
220	224	O=C1/C(=C/c2ccc3c(c2)OCO3)Oc2cc(O)cc(O)c21	58.4
37	36.3	C=CCc1c(O)cc(O)c2c1OC(c1cccc(O)c1)CC2=O (racemic)	97.8
26.9	26.9	C=CCc1c(O)ccc2c1OC(c1ccc(O)cc1)CC2=O (racemic)	87.2
42.4	43.7	O=C1CC(c2cccc(Br)c2)Oc2cc(O)cc(O)c21 (racemic)	93.5
38.5	38	O=C1CC(c2cccc(Br)c2)Oc2ccc(O)cc21 (racemic)	91.8
34.5	33.9	C=CCc1cc(O)cc2c1OC(c1ccc(O)cc1)CC2=O (racemic)	95.3
10.2	10.2	C=CCc1cc(O)cc2c1OC(c1cccc(O)c1)CC2=O (racemic)	90.2
4.6	4.68	C=CCc1cc(O)cc2c1OC(c1ccc(Cl)cc1)CC2=O (racemic)	95.1
20.1	20	O=C1CC(c2ccc3c(c2)OCO3)Oc2cc(O)cc(O)c21 (racemic)	97.2
32.1	32.4	C=CCc1c(O)cc(O)c2c1OC(c1ccc(O)cc1)CC2=O (racemic)	98.6
142	145	C=CCc1c(O)ccc2c1OC(c1ccc(Cl)cc1)CC2=O (racemic)	70.8
